Measured values pooled from the literature.
Compare with care: the assays were run in different laboratories.
Organism: Mycolicibacterium smegmatis
Effect on: microbial growth

Compound	test	test system	setting	MIC
CN[C@H](CC(C)C)C(=O)N[C@H]1C(=O)N[C@@H](CC(N)=O)C(=O)N[C@H]2C(=O)N[C@H]3C(=O)N[C@H](C(=O)N[C@H](C(=O)O)c4cc(O)cc(O)c4-c4cc3ccc4O)[C@H](O)c3ccc(c(Cl)c3)Oc3cc2cc(c3O[C@@H]2O[C@H](CO)[C@@H](O)[C@H](O)[C@H]2O[C@H]2C[C@](C)(N)[C@H](O)[C@H](C)O2)Oc2ccc(cc2Cl)[C@H]1O	resazurin	ATCC607	72 h	3.12 µg/mL
CC(C)=CCC/C(C)=C/COCCNC1C2CC3CC(C2)CC1C3 (stereo not drawn)	–	–	–	6.2 µg/mL
Cc1ccc(-c2nc3ccc(C)cn3c2CC(=O)N(C)C)cc1	broth dilution	–	–	> 50 µM
CO[C@H]1/C=C/O[C@@]2(C)Oc3c(C)c(O)c4c(O)c(c(/C=N/N5CCN(C)CC5)c(O)c4c3C2=O)NC(=O)/C(C)=C\C=C\[C@H](C)[C@H](O)[C@@H](C)[C@@H](O)[C@@H](C)[C@H](OC(C)=O)[C@@H]1C	–	–	–	2 µg/mL
CNC(=O)c1cc(Oc2ccc(NC(=O)Nc3ccc(Cl)c(C(F)(F)F)c3)cc2)ccn1	–	MC2155	–	50 µM
O=C(Nc1ccccc1)Nc1ncc([N+](=O)[O-])s1	agar dilution	MC^2155	–	> 100 µM
CC(C)=CCC/C(C)=C/CNCCOc1ccccc1	–	–	–	12 µg/mL
NC[C@H]1O[C@@H](O[C@@H]([C@H](NCCCC(=O)NCc2ccc(N3CCC(Oc4ccc(OC(F)(F)F)cc4)CC3)cc2)C(N)=O)[C@H]2O[C@@H](n3ccc(=O)[nH]c3=O)C(O)C2O)[C@H](O)[C@@H]1O (stereo partly drawn)	–	ATCC607	–	0.2 µg/mL
COC1C(C(OC2OC(C(=O)NC3CCCCNC3=O)=CC(O)C2O)C(N)=O)OC(n2ccc(=O)[nH]c2=O)C1OC (stereo not drawn)	broth dilution	ATCC607	–	> 200 µg/mL
CC1(C)S[C@@H]2[C@H](NC(=O)[C@H](N)c3ccccc3)C(=O)N2[C@H]1C(=O)O	resazurin	MC^2155	24 h	50 µg/mL
CO[C@H]1/C=C/O[C@@]2(C)Oc3c(C)c(O)c4c(O)c(c(/C=N/N5CCN(C)CC5)c(O)c4c3C2=O)NC(=O)/C(C)=C\C=C\[C@H](C)[C@H](O)[C@@H](C)[C@@H](O)[C@@H](C)[C@H](OC(C)=O)[C@@H]1C	broth dilution	ATCC607	–	> 200 µg/mL
CC(C)=CCC/C(C)=C/CNC(=O)COC1C2CC3CC(C2)CC1C3 (stereo not drawn)	–	–	–	6.2 µg/mL
